Measured values from article PMC5453637 (Translational research : the journal of laboratory and …, 2016).
Where “and” joins values, the source holds several entries; their conditions need not be identical. Identical values can stand only once. Blank lines part the entries; values can stand above or below the molecule they belong to.

Tests used:
human wild-type CFTR [1] = molecular target: T1, human wild-type CFTR (Homo sapiens, UniProt P13569); experiment: Plate reader assay of CFTR activity; assay type: cell-based; conditions: read-out: EC50 CFTR activation; as stated in abstract
T1 sequence (P13569 whole entry): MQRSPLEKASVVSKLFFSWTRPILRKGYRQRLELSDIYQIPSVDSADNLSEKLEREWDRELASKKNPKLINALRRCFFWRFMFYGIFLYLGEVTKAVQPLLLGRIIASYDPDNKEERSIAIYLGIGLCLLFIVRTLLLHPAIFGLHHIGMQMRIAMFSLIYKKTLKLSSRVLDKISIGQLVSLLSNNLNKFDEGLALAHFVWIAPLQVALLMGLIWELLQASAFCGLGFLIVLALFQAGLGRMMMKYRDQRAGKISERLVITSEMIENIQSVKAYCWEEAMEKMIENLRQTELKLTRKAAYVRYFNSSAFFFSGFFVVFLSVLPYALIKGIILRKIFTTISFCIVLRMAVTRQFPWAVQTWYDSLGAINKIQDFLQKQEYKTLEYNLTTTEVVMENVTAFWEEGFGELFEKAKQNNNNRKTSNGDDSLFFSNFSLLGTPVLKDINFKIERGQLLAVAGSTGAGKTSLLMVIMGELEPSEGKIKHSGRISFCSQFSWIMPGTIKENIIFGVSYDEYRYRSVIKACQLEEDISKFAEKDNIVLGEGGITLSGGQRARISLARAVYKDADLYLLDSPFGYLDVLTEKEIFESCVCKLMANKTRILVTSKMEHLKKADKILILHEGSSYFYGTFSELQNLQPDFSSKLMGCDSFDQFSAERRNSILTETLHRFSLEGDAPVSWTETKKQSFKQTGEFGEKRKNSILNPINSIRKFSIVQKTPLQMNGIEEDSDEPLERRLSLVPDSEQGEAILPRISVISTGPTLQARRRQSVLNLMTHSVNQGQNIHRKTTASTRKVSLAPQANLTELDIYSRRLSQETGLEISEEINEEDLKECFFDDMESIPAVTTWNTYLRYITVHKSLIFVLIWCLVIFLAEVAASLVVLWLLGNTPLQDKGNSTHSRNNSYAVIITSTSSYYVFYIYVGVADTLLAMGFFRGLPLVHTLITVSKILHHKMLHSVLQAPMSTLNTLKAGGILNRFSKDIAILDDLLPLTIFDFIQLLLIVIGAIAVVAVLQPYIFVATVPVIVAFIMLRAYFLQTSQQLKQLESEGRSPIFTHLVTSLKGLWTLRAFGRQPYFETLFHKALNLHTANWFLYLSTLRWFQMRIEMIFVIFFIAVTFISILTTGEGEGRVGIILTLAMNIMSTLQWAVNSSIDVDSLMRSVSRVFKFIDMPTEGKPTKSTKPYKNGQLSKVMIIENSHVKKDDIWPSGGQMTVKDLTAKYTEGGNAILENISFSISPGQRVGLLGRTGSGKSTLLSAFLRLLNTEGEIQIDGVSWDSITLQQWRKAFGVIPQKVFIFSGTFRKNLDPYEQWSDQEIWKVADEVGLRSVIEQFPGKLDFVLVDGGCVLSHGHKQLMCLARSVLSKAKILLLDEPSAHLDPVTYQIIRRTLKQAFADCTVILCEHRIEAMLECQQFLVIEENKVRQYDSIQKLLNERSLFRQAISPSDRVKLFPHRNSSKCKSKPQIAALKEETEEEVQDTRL
Method in brief: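 FRT cells co-expressing human wild-type CFTR and YFP-H148Q were plated at 20,000 cells/well and used 24–48 h later. After 3 PBS washes, cells were incubated 10 min with test compound plus 125 nM forskolin. Fluorescence was recorded 2 s at baseline, then 12 s after adding PBS with 137 mM Cl⁻ replaced by I⁻. Initial iodide influx rate came from exponential regression. EC50 was taken from full concentration-dependence data, n=3.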

human wild-type CFTR [2] = molecular target: T1, human wild-type CFTR; experiment: Whole-cell patch-clamp in FRT cells; assay type: cell-based
human wild-type CFTR [3] = molecular target: T1, human wild-type CFTR; experiment: Inside-out patch-clamp; assay type: biochemical; conditions: 1 μM, after submaximal ATP and catalytic subunit of protein kinase A
Method in brief: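 Inside-out macro-patches were taken from FRT cells stably expressing human wild-type CFTR using large pipette tips (3–5 MΩ). Pipette: 150 mM NMDG-Cl, 3 CaCl2, 2 MgCl2, 10 Na-HEPES, pH 7.3. Test compound (1 μM) followed. Steps of 600 ms ran −100 to +100 mV in 20 mV increments from −60 mV holding, 4 s apart; filtered 1 kHz, sampled 5 kHz. Three experiment sets.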

cellular cAMP [4] = experiment: cAMP immunoassay in FRT cells; assay type: cell-based, rat; conditions: 10 μM, 10 min, alone or with 90 nM forskolin
Method in brief: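 FRT cells in 12-well plates received vehicle, 10 μM test compound with or without 90 nM forskolin, or 20 μM forskolin alone, for 10 min at 37°C. Cells were lysed by freeze-thaw and centrifuged (600g, 10 min, 4°C). cAMP was measured by immunoassay.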

cellular cGMP = experiment: cGMP immunoassay in FRT cells; assay type: cell-based, rat; conditions: 10 μM, 10 min
Method in brief: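 FRT cells received 10 μM test compound or vehicle for 10 min at 37°C. They were lysed by freeze-thaw and cleared by centrifugation (600g, 10 min, 4°C). cGMP was measured by immunoassay.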

cytoplasmic Ca^2+ = experiment: Cytoplasmic calcium measurement; assay type: cell-based, rat; conditions: 10 μM, 2 min, added alone
Method in brief: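 FRT cells were loaded with Fluo-4 NW 48 h after plating. They were pretreated 2 min with 10 μM test compound or vehicle, then given 100 μM ATP as calcium agonist. Cytoplasmic Ca2+ was read as Fluo-4 fluorescence (ex/em 494/516 nm) in a plate reader with syringe pumps.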

[5] = Stability in simulated gastric fluid; assay type: physicochemical; conditions: 10 μM, pH 2, 37°C, 3 hour
Method in brief: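 Test compound (10 μM) was incubated 0 or 3 h at 37°C in simulated gastric fluid (NaCl, 0.7% HCl, pH 2). Remaining compound was measured by LC/MS chromatography. n=3.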

[6] = In vitro metabolic stability in human liver microsomes; assay type: in vitro ADME; conditions: 1 mM NADPH, 37°C
Method in brief: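 Test compound was incubated at 37°C for specified times with human liver microsomes (1 mg protein/mL) in 100 mM potassium phosphate with 1 mM NADPH. Samples were chilled on ice and extracted with ice-cold ethyl acetate. Supernatant was dried, redissolved in acetonitrile:water 3:1 and quantified by LC/MS: 5–95% acetonitrile gradient over 16 min, 0.2 mL/min, ESI(+), m/z 100–1500.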

[7] = system: scopolamine-induced constipation; experiment: Scopolamine-induced mouse model of acute constipation; assay type: in vivo, mice
Method in brief: (§1)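 Female CD1 mice, 8–10 weeks, were made constipated with loperamide 0.3 mg/kg ip or scopolamine 0.5 mg/kg ip. Test compound 10 mg/kg (saline with 5% DMSO and 10% Kolliphor HS 15) or vehicle was given ip or orally, 1 h before or 1 h after the inducer. Mice sat in metabolic cages with food and water. Stool was collected 3 h for weight, pellet number and water content (dried 80°C, 24 h). n=4 mice/group.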

[8] = system: loperamide-induced constipation; experiment: Loperamide-induced mouse model of constipation; assay type: in vivo, mice
Method in brief: as §1

C3H/HeJ mice = experiment: Genetic mouse model of chronic constipation; assay type: in vivo
C3H/HeOuJ mice = experiment: Wild-type control mice; assay type: in vivo; conditions: 10 mg/kg
Method in brief: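 Female C3H/HeJ (Tlr4 mutant, chronically constipated) and background C3H/HeOuJ mice, 8–11 weeks, were studied as paired animals. They received test compound 10 mg/kg orally in saline with 5% DMSO and 10% Kolliphor HS 15, or vehicle, at zero time, then went into metabolic cages. Stool was collected 4 h for weight, pellet count and water content ([wet − dry]/wet after drying 80°C, 24 h). n=10 mice/group.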

[9] = system: enteroids generated from normal human duodenum and jejunum; experiment: Swelling measurements in human enteroids; assay type: cell-based
Method in brief: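 Enteroids came from adult duodenal/jejunal endoscopic biopsies, grown on coverglass dishes. Medium was replaced with Advanced DMEM/F12 and cytoplasm labelled with calcein green-AM, 1 h at 37°C. Forskolin was added, […], and/or test compound at 5 μM; test compound went in 10 min before forskolin when combined. Confocal images were taken every 10 min at 37°C, 5% CO2. Result was percent increase in enteroid area over initial area, e.g. at 40 min.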

cellular cAMP [10] = conditions: cited from earlier work
[11] = system: loperamide-induced constipation; conditions: cited from earlier work
[12] = cited from earlier work
[13] = mice, rapid hepatic metabolism; cited from earlier work
CFTR-deficient mice = conditions: cited from earlier work

Molecule: Nc1ccc([N+](=O)[O-])cc1-c1nc2ccccc2n(Cc2ccccc2)c1=O [CFTRact-J027]
EC50 (human wild-type CFTR [1]): ~200 nM
Increase of CFTR activity (whole-cell current) (human wild-type CFTR [2]; 1 μM extracellular, after 150 nM forskolin (~25% maximal stimulation)): more than 4 fold
CFTR activity in inside-out patch (human wild-type CFTR [3]): strongly increased CFTR activity
Cellular cAMP (cellular cAMP [4]): did not elevate cellular cAMP
Cellular cGMP (cellular cGMP): did not elevate cellular cGMP
Cytoplasmic Ca^2+ (cytoplasmic Ca^2+): nor did it elevate cytoplasmic Ca^2+
Stability in simulated gastric fluid [5]: no compound degradation
Elimination half-life in human hepatic microsomes ([6]; 1 mg protein/mL, CFTRact-J027 as printed): ~ 35 min and 35 min
Compound remaining at 60 minutes ([6]; human hepatic microsomes): 34%
Efficacy on stool parameters, given after development of constipation ([7]; 10 mg/kg ip, 1 hour after scopolamine): effective
Efficacy on stool parameters, given orally after development of constipation ([7]; 10 mg/kg po, 1 hour after scopolamine): not effective
Stool parameters (3-hour stool weight, pellet number, water content) ([7]; 10 mg/kg po, 1 hour before scopolamine 0.5 mg/kg ip): normalization of stool parameters
Duration of effect ([7]; in mice): 3 to 4 h
Efficacy on stool parameters, given after development of constipation ([8]; 10 mg/kg ip, 1 hour after loperamide 0.3 mg/kg ip): effective
Efficacy on stool parameters, given orally after development of constipation ([8]; 10 mg/kg po, 1 hour after loperamide): not effective
Whole-gut transit time (C3H/HeJ mice; 10 mg/kg ip): normalized
4-hour stool weight, pellet number, and water content (C3H/HeJ mice; 10 mg/kg oral): to the level of wild-type controls
Stool parameters or whole-gut transit time in wild-type control mice (C3H/HeOuJ mice): did not affect
Enteroid size, compound alone ([9]; 5 μM, 40 minutes, human jejunal enteroids, no forskolin): Little or no change
Enteroid swelling response to low forskolin after pretreatment ([9]; 0.1 or 0.2 μM forskolin, pretreatment 10 minutes with CFTRact-J027, duodenum and jejunum): increased
Swelling response relative to maximal (5 μM) forskolin ([9]; human enteroids): approximately 50%
Cellular cAMP concentration (prior data) (cellular cAMP [10]): does not elevate cellular cAMP concentration
Stool output, stool water content, and intestinal transit ([11]; acute constipation produced by loperamide): normalized
ED50 orally administered, loperamide model ([11]; oral, mice): 0.5 mg/kg
Blood counts, serum chemistries, and lung water content ([12]; chronic oral high-dose, mice): no effect
Toxicity [12]: showed no toxicity
Systemic exposure following oral administration [13]: minimal systemic exposure
Effect in CFTR-deficient mice (CFTR-deficient mice): no effect

Molecule: C=C[C@@]1(C)CC(=O)[C@]2(O)[C@@]3(C)[C@@H](O)CCC(C)(C)[C@@H]3[C@H](O)[C@H](OC(C)=O)[C@@]2(C)O1 [forskolin, reference compound]
Enteroid area, forskolin alone ([9]; 0.3 μM forskolin, 40 minutes, human jejunal enteroids): small increase in area

Block of currents activated by forskolin and CFTRact-J027 (human wild-type CFTR [2]; 10 μM): blocked
Molecule: CFTRinh-172 [reference compound]
